Columns and labels:
[1] = Displacement of [3H][…] from opioid sigma2 receptor in rat liver homogenate in presence of (+)-pentazocine; assay type: tissue-based
How it was run: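 Rat liver membranes (about 100 µg protein, 50 mM Tris pH 8.0) incubated 180 min at room temperature with six concentrations of test compound, 3 nM [3H]-ditolylguanidine (Kd 17.9 nM) and 500 nM (+)-pentazocine. […] IC50 by nonlinear regression, Ki by Cheng–Prusoff; triplicates, mean ± SEM of three experiments.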

[2] = target: Sigma non-opioid intracellular receptor 1 (Cavia porcellus) (UniProt Q60492); test: Displacement of [3H](+)-pentazocine from opioid sigma1 receptor in guinea pig brain homogenate at 1 uM; assay type: tissue-based
Chain of Sigma non-opioid intracellular receptor 1 (Cavia porcellus) (Q60492 whole entry): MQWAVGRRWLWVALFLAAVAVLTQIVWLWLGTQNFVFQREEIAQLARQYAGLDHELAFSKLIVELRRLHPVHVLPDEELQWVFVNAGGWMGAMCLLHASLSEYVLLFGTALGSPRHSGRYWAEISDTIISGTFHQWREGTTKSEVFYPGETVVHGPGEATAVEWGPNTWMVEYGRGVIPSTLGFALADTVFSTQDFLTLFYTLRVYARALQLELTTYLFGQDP
How it was run: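 Guinea pig brain membranes (about 75 µg protein, 50 mM Tris pH 7.4) with 2 nM [3H]-(+)-pentazocine, 180 min at 37 °C. Test compound at 1 µM; inhibition of radioligand binding reported. Non-specific binding with 10 µM unlabeled (+)-pentazocine; filtration and scintillation counting.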

Sus scrofa = organism: Sus scrofa; test: Displacement of [3H]MK-801 from NMDA receptor in pig brain cortex at 1 uM
5637 = test: Cytotoxicity against human 5637 cells at 20 uM after 96 hrs by crystal violet staining relative to control; assay type: functional
How it was run: (§1)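 Cell lines from DSMZ (German collection). Cells exposed to 20 µM test substance at 37 °C for 96 h; medium removed and adherent (living) cells stained with crystal violet. Growth given as % of untreated control; averages of two independent experiments.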

RT-4 = test: Cytotoxicity against human RT4 cells at 20 uM after 96 hrs by crystal violet staining relative to control; assay type: functional; how it was run: as §1
A-427 [3] = test: Cytotoxicity against human A427 cells at 20 uM after 96 hrs by crystal violet staining relative to control; assay type: functional; how it was run: as §1
[4] = Cytotoxicity against human LCLC-103H cells at 20 uM after 96 hrs by crystal violet staining relative to control; assay type: functional; how it was run: as §1
DAN-G = test: Cytotoxicity against human DAN-G cells after 96 hrs at 20 uM by crystal violet staining relative to control; assay type: functional; how it was run: as §1
A-427 [5] = test: Cytotoxicity against human A427 cells after 96 hrs by crystal violet staining relative to control; assay type: functional, cell-based; conditions: A-427, 96 h
How it was run: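 Crystal violet microtiter assay, 96 h exposure at 37 °C. Five serial dilutions from DMF stock solutions; concentrations giving T/C between 10% and 90% used, and IC50 calculated by least-squares analysis of dose–response curves.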

MCF7 = test: Cytotoxicity against human MCF7 cells after 96 hrs at 20 uM by crystal violet staining relative to control; assay type: functional; how it was run: as §1
[6] = Selectivity ratio of Ki for rat sigma2 receptor to Ki for guinea pig sigma1 receptor
[7] = target: Sigma non-opioid intracellular receptor 1 (Cavia porcellus, UniProt Q60492); test: Displacement of [3H](+)-pentazocine from opioid sigma1 receptor in guinea pig brain homogenate; assay type: tissue-based
Chain of Sigma non-opioid intracellular receptor 1 (Q60492 whole entry): as above
How it was run: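 Non-specific binding with 10 µM unlabeled (+)-pentazocine. Filtration, scintillation counting; IC50 by nonlinear regression, Ki by Cheng–Prusoff; triplicates, mean ± SEM of three independent experiments.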

| Ki [1] [nM] | inhibition [2] [%] | Activity (Sus scrofa) [%] | Ratio [6] | Ki [7] [nM] | Compound | Activity 5637 [%] | Activity (RT-4) [%] | Activity (A-427 [3]) [%] | Activity [4] [%] | Activity (DAN-G) [%] | IC50 (A-427 [5]) [µM] | Activity (MCF7) [%] |
| --- | --- | --- | --- | --- | --- | --- | --- | --- | --- | --- | --- | --- |
| 13500 | 37 | < 25 | – | – | C=CCN1C[C@H]2[C@@H](OC)CC[C@@H]1CN2Cc1ccc(OC)cc1OC | 63 | 87 | 49 | 98 | 84 | 18.9 | 79 |
| 203 | – | < 25 | 20 | 11 | C=CCN1C[C@@H]2CCC[C@H]1CN2Cc1ccc(OC)cc1 | 87 | 65 | 42 | 91 | 92 | – | 65 |
| 1210 | – | < 25 | 4 | 343 | C=CCN1C[C@H]2[C@@H](O)CC[C@@H]1CN2Cc1ccc(OC)cc1 | 104 | 107 | 90 | 111 | 100 | – | 99 |

From ChEMBL document CHEMBL1140857 (Bioorg Med Chem, 2009)
